According to ChEMBL document CHEMBL1124254, “Pumiliotoxin alkaloids: relationship of cardiotonic activity to sodium channel activity and phosphatidylinositol turnover” (1988):

Key:
Format in all cases: functional
Cavia porcellus [1] = species on record: Cavia porcellus; experiment: Cardiotonic activity was measured in guinea pig atria at 54 uM concentration; Ranking -
Outline: (§1)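 Isolated atria suspended at 37 °C in Tyrode's solution aerated with O2-CO2 (95:5). After at least 1 h equilibration, cumulative dose-response curves for rate and force of spontaneous contractions were built by serial additions of alkaloid in methanol, at least 10 min apart. Effects given at 54 μM; values are averages of two to six experiments.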

Cavia porcellus [2] = species on record: Cavia porcellus; experiment: Phosphoinositide breakdown in guinea pig brain synaptoneurosomes.; parameters: concentration or dose not given beside the values
Outline: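 Guinea pig cerebral cortex synaptoneurosomes (~1 mg protein per tube) were labelled 60 min at 37 °C with 1 μM [3H]inositol in Krebs-Henseleit buffer (pH 7.4). LiCl was added, and agents were added 10 min later for 90 min at 37 °C under O2-CO2. [3H]inositol 1-phosphate was isolated by anion exchange and counted. Results are percent of control, means ± SEM (n = 3) or single values at 10 μM.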

Cavia porcellus [3] = species on record: Cavia porcellus; experiment: Cardiotonic activity was measured in guinea pig atria at 54 uM concentration; Ranking; outline: as §1
Mus musculus = species on record: Mus musculus; experiment: Phosphoinositide (PI) breakdown was measured in mouse atria at 10 uM
Outline: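 Male mouse (20-25 g) right and left atria were prelabelled for 60 min at 37 °C in Krebs-Henseleit buffer (pH 7.4) with 1 μM [3H]inositol. LiCl (10 mM final) was added, and agents were added 15 min later at 10 μM for 30 min at 37 °C. [3H]inositol phosphates in the TCA extract were separated by anion exchange. Results are percent of control, two to four determinations ± SEM.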

Cavia porcellus [4] = species on record: Cavia porcellus; experiment: Specific sodium influx was measured in guinea pig brain synaptoneurosomes at 100 uM concentration (10s of incubation)
Cavia porcellus [5] = species on record: Cavia porcellus; experiment: Cardiotonic activity was measured in guinea pig atria at 18 uM concentration; Ranking
Outline: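 Isolated spontaneously beating atria held at 37 °C in Tyrode's solution gassed with 95:5 O2-CO2, equilibrated at least 1 h. Alkaloid was added serially in methanol, at least 10 min apart, to build cumulative dose-response curves. Rate and force of spontaneous contractions were recorded. Values are averages of two to six experiments.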

Compound | Activity (Cavia porcellus [1]) | Activity (Cavia porcellus [2]) [%] | Activity (Cavia porcellus [3]) | Activity (Mus musculus) [%] | Activity (Cavia porcellus [4]) | Activity (Cavia porcellus [5])
CCC[C@H](C)/C=C1\CN2CCC[C@H]2[C@@](C)(O)[C@H]1O | Ranking - | 116 | – | – | – | –
CC[C@@H](O)/C(C)=C/C[C@@H](C)/C=C1\CN2CCC[C@H]2[C@@](C)(O)[C@@H]1O | – | 137 | Ranking | – | – | –
C/C(=C\C[C@@H](C)/C=C1\CN2CCC[C@H]2[C@@](C)(O)C1)[C@H](O)[C@H](C)O | – | 129 | Ranking | – | – | –
CCCC[C@@H](C)/C=C1\CN2CCC[C@H]2[C@@](C)(O)C1 | Ranking - | 132 | – | – | – | –
C/C(=C\C[C@H](C)/C=C1\CN2CCC[C@H]2[C@@](C)(O)C1)[C@@H](O)[C@@H](C)O | – | 110 | Ranking | – | – | –
CCC(=O)/C(C)=C/C[C@@H](C)/C=C1\CN2CCC[C@H]2[C@@](C)(O)C1 | Ranking - | 109 | – | – | – | –
C[C@@H](/C=C1\CN2CCC[C@H]2[C@@](C)(O)C1)CCOCc1ccccc1 | Ranking - | 102 | – | – | – | –
C/C(=C\C[C@@H](C)/C=C1\CN2CCC[C@H]2[C@@](C)(O)C1)[C@@H](O)[C@@H](C)O | – | 280 | – | 150 | 3.05 nM (mg of protein)-1 | –
C[C@]1(O)C/C(=C/CCCCCCO)CN2CCC[C@H]21 | Ranking - | 122 | – | – | – | –
C=CCCCC/C=C1\CN2CCC[C@H]2[C@@](C)(O)C1 | Ranking - | 112 | – | – | – | –
C/C(=C\C[C@@H](C)/C=C1\CN2CCC[C@H]2[C@@](C)(O)[C@H]1O)[C@@H](O)[C@@H](C)O | – | 176 | Ranking | – | – | –
C/C(=C\C[C@@H](C)/C=C1\CN2CCC[C@H]2[C@@](C)(O)[C@@H]1O)[C@@H](O)[C@@H](C)O | – | 304 | – | – | – | Ranking
C[C@H](/C=C1\CN2CCC[C@H]2[C@@](C)(O)C1)CCO | Ranking - | 115 | – | – | – | –
CCC(OC)/C(C)=C/C[C@@H](C)/C=C1\CN2CCC[C@H]2[C@@](C)(O)C1 (stereo not given in full) | Ranking - | 118 | – | 92 | 0.29 nM (mg of protein)-1 | –
CCC(O)/C(C)=C/C[C@@H](C)/C=C1\CN2CCC[C@H]2[C@@](C)(O)C1 (stereo not given in full) | – | 172 | Ranking | 114 | 0.72 nM (mg of protein)-1 | –
CC(O)CC[C@@H](C)/C=C1\CN2CCC[C@H]2[C@@](C)(O)C1 (stereo not given in full) | – | 129 | Ranking | – | – | –
C[C@@H](/C=C1\CN2CCC[C@H]2[C@@](C)(O)C1)CCO | Ranking - | 110 | – | – | – | –
CC[C@H](O)/C(C)=C/C[C@@H](C)/C=C1\CN2CCC[C@H]2[C@@](C)(O)[C@@H]1O | – | 275 | – | – | – | Ranking
CC[C@H](O)/C(C)=C/C[C@@H](C)/C=C1\CN2CCC[C@H]2[C@@](C)(O)C1 | – | – | Ranking | – | – | –
C/C(=C\C[C@@H](C)/C=C1\CN2CCC[C@H]2[C@@](C)(O)C1)[C@@H](O)[C@H](C)O | – | – | Ranking | – | – | –
CCC[C@@H](C)/C=C1\CN2CCC[C@H]2[C@@](C)(O)[C@@H]1O | – | 138 | Ranking | – | – | –
